Rows were chosen to be rich in hits. Some 1% of all compounds tested hit in one or more screens of this group.
Neddyl block – blocks human cullin neddylation | TR-FRET cullin neddylation, biochemical | inhibition, % at 25 µM | 360,000 compounds, 0.58% hits | AID 651699; in the data active = inhibition above about 36%
Tn7 DDE FP – DD(E)-Tn7 binding inhibition, primary FP screen; 370,000 compounds, 0.13% hits; FP displacement of FITC-Tn7 peptide from fibrin DD(E); 0% = median of compound wells per plate; P02675; inhibition, % at 8.3 µM;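 active = inhibition above the mean of compounds falling within the control limits plus 3 SD of them, cut at about 14% in these data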;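 note: 0% = plate median of compound wells and 100% = 10 µM Aha-Tn7 peptide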
Target sequence (P02675 whole entry, looked up): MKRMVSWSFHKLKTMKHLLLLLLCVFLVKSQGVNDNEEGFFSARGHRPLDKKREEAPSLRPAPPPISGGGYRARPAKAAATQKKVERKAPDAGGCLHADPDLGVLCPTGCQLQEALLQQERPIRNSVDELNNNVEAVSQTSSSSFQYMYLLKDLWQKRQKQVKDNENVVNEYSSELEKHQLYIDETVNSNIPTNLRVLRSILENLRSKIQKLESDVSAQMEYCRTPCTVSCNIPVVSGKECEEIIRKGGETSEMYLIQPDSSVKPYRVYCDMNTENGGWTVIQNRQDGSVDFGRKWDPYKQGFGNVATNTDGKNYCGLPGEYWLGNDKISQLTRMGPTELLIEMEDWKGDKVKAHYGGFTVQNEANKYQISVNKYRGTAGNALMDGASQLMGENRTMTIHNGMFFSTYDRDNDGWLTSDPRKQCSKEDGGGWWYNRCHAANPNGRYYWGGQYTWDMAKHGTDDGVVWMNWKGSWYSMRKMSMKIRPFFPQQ
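Assay system: human fibrin DD(E). Input: DD(E) 2 µM final. Medium: Tris buffer with calcium and detergent, pH 7.8. Compound dosing: single point at 8.3 µM. Timing: 10 min plus 3 h, room temperature. Technique: fluorescence polarization of the labelled Tn7 tracer. Read-out: percent inhibition. Replicates: singlicate testing.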
DDE Tn6 FP inh – disrupts Tn6 cyclic peptide binding to fibrin D-Dimer-E complex. P02675. 370,000 compounds, 0.21% hits. Fibrin DD(E) TRITC-Tn6 fluorescence polarization displacement. inhibition, % at 8.3 µM. AID 720509;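 active = inhibition above a per-campaign cutoff: mean of compounds within control limits plus 3 SD, cut at about 15% in these data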;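 note: 0% = median of all compound wells on the plate and 100% = blocking peptide control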
PKA-R1A activ – activators of PKA-R1A complex; PKA-R1A dissociation, Cy5-IP20 fluorescence polarization; scaled: DMSO 0%, 113 µM cGMP 100%; activation, % at 11.4 µM; 340,000 compounds, 0.083% hits;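 active = percent activation above the mean of all tested compounds plus 3 SD, cut at about 19% in these data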;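 note: higher means more PKAc released from R1A so a rise in polarization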
PKA-R2B act – activates the human PKA-R2B holoenzyme complex; P22694+P31323; 340,000 compounds, 0.079% hits; AID 504700; activation, % at 11.4 µM; PKA-R2B holoenzyme dissociation, Cy5-IP20 fluorescence polarization; R2B truncated from residue 108, S112A mutant; 0% DMSO only, 100% 113 µM cGMP;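 active = activation above a cutoff set at the mean over all compounds plus 3 SD, cut at about 18% in these data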;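 note: higher means more holoenzyme dissociation and a rise in polarization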
DDE Tn7 confirm – DD(E)-Tn7 binding inhibition, FP confirmation; shares compounds with Tn7 DDE FP; FP displacement of TRITC-Tn7 peptide from DD(E); 0% set at plate's compound-well median; inhibition, % at 8.3 µM; 460 compounds, 5% hits; AID 720628;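 active = inhibition above the campaign cutoff, the mean of compounds within control limits plus 3 SD, cut at about 14% in these data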;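 note: 100% = median FP of high control wells holding Aha-Tn7 inhibitor peptide; displacers lower polarization since freed probe rises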
Tn7 DDE ctr – counter-screen hit for Tn7 peptide-fibrin DD(E) binding disruption. TRITC-Tn7 probe displacement, fluorescence polarization. AID 720633. 460 compounds, 3% hits. shares compounds with Tn7 DDE FP. inhibition, % at 8.3 µM;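 active = inhibition above the cutoff, the mean of compounds lying between the control bounds plus 3 SD of those compounds, cut at about 17% in these data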;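 note: 0% = median of compound sample wells and 100% = excess unlabeled Aha-Tn7 peptide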
* marks the source's active call; other numbers are inactive results; i = inactive; . = not tested or not shown.

SMILES | Neddyl block | Tn7 DDE FP | DDE Tn6 FP inh | PKA-R1A activ | PKA-R2B act | DDE Tn7 confirm | Tn7 DDE ctr
CCOc1ccc(CCN2C(=S)N([C@@H](Cc3ccc(O)cc3)CN3CCCC3CN3C(=S)NC[C@@H]3Cc3ccc(O)cc3)C[C@@H]2CC(C)C)cc1 (stereo partly specified) | -33.7 | 1.9 | -7.6 | 2.6 | -3.6 | . | .
CCOC(=O)C1=CN(Cc2ccco2)S(=O)(=O)N(C)C1c1ccc2ccccc2c1 (stereo unspecified) | 7.4 | 15.4* | -1.2 | -5.2 | -6.4 | 2.5 | -3.4
CCN=C1NC(c2ccc(C(F)(F)F)cc2)C(C(=O)OC)=C(C)N1Cc1cccc(C(F)(F)F)c1 (stereo unspecified) | . | -4.9 | -8.8 | . | . | . | .
COc1ccc(-n2nnnc2CNC(=O)C2CC(=O)N(c3ccc(F)cc3)C2)cc1 (stereo unspecified) | -0.1 | 14.3* | -0.9 | 0.9 | -7.1 | 6.6 | 0.2
O=C(Oc1cc(Cl)ccc1Cl)C1=CC=CN2CCS(=O)(=O)N=C12 | 37.6 | -7.7 | 5.3 | -10.1 | -10.7 | . | .
COc1ccc(OC)c(NC(=O)c2ccc(-c3cccs3)cc2)c1 | 36.1 | 14.8* | -6.6 | -5.0 | -8.9 | 7.2 | 2.5
CC(C)c1nc2oc3c(=O)[nH]cnc3c2c2c1COC(C)(C)C2 | 36.8 | -3.6 | -4.4 | -1.8 | -9.2 | . | .
O=C(Nc1ccc(F)cc1F)Nc1sccc1-c1nc2ccccc2s1 | . | 15.3* | -0.8 | 1.3 | -5.3 | 8.1 | 1.2
COC(=O)Nc1c(-c2ccccc2)nc2ccc(Cl)cn12 | 25.4 | 0.1 | 7.8 | 0.6 | 1.4 | . | .
Cc1cc(Br)c2nc(-c3ccc(F)cc3)c(Cc3cccc(Cl)c3)n2c1 | . | -5.8 | 0.0 | . | . | . | .
O=C1C=CC(O)(c2cc(=O)c3c(O)cc(O)cc3o2)C=C1 | -18.1 | 14.5* | 0.3 | -14.9 | -2.6 | 5.0 | 2.1
CC(=O)Nc1ccc(N2C(=O)c3cccc4c(O)ccc(c34)C2=O)cc1 | i | 20.1* | 4.4 | 3.8 | -5.6 | 4.6 | 6.9
Nc1nonc1-n1nnc(C(=O)N/N=C/c2ccccc2Cl)c1CSc1ccccc1 | -2.5 | -2.6 | -7.2 | . | . | . | .
CCOC(=O)N1CCN(Cc2nc(-c3ccc(C)cc3)no2)CC1 | 10.4 | 15.6* | -1.2 | -1.0 | 1.0 | 16.2* | 7.7
N=c1c(C(=O)NCc2ccco2)cc2c(=O)n3ccccc3nc2n1CCc1ccccc1 | . | -9.3 | 2.5 | -11.6 | 7.1 | . | .
Cc1ccc(C(=O)N/C(=C/c2ccc(Cl)cc2)C(=O)Nc2cccc(C(=O)O)c2)cc1 | -1.5 | -0.4 | -0.6 | -2.6 | -5.9 | . | .
CCOc1ccc(CCNC(=O)c2ccc(Oc3ccccc3)cc2)cc1OCC | . | -0.3 | 0.1 | . | . | . | .
CSc1ccc(C2C(C(=O)c3ccco3)=C(O)C(=O)N2c2nnc(SC)s2)cc1 (stereo unspecified) | 7.1 | 25.8* | 3.1 | -1.7 | -4.2 | -4.4 | -12.3
COc1cc(C=Nn2c(-c3ccccc3F)n[nH]c2=S)ccc1OCc1ccccc1 | . | -1.2 | 5.5 | . | . | . | .
CCOC(=O)c1sc2nc3n(c(=O)c2c1C)CCC3 | -4.3 | 15.0* | 8.0 | -13.9 | -15.9 | 2.8 | 1.8
COc1ccccc1-c1nnc(-c2ccc(C)cc2)o1 | 17.3 | 1.4 | -4.5 | -4.3 | -9.5 | . | .
O=C1N(C2CCCC2)C[C@@H]2C[C@@H](c3cccn3-c3nccs3)N3CCC[C@@]123 | 5.0 | 5.6 | -3.3 | -0.9 | 4.0 | . | .
CC(=O)Nc1cc(-c2ccccc2N(C)C)cn2c(-c3cccc(C(F)(F)F)c3)cnc12 | 1.6 | 21.4* | 2.9 | . | . | -2.7 | -1.2
Cc1cccn2c(=O)c(/C=C(\C#N)C(=O)NCc3ccccc3)c(N3CCC(C(N)=O)CC3)nc12 | 8.6 | 16.2* | 5.2 | -13.3 | -6.5 | 6.3 | 2.0
CC(Oc1ccccc1)C(=O)N1CCN(c2ncccn2)CC1 (stereo unspecified) | -6.8 | -2.3 | -0.4 | -7.2 | -5.0 | . | .
O=C(Nc1cccc(OC(F)(F)F)c1)c1ccc(-c2cccnc2)c2ccoc12 | -8.5 | 14.0* | 8.4 | . | . | 2.5 | -9.7
